Experimental data: ChEMBL document CHEMBL3763019, “Discovery of benzenesulfonamide derivatives as potent PI3K/mTOR dual inhibitors with in vivo efficacies against hepatocellular carcinoma” (Bioorg Med Chem, 2016)
pIC50: −log10 of the molar value.

Tests used:
[1] = Antiproliferative activity against human SKOV3 cells incubated for 48 hrs by sulforhodamine B assay; assay type: functional; settings: SK-OV-3, 48 h
Method in brief: (§1)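 Run externally by the US National Cancer Institute as part of its 60 human cancer cell line cytotoxicity screen (NCI-60).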

[2] = Antiproliferative activity against human RXF393 cells incubated for 48 hrs by sulforhodamine B assay; assay type: functional; settings: RXF 393, 48 h; method in brief: as §1
SN12C = assay: Antiproliferative activity against human SN12C cells incubated for 48 hrs by sulforhodamine B assay; assay type: functional; method in brief: as §1
[3] = Antiproliferative activity against human UO31 cells incubated for 48 hrs by sulforhodamine B assay; assay type: functional; settings: UO-31, 48 h
MCF7 = assay: Antiproliferative activity against human MCF7 cells incubated for 48 hrs by sulforhodamine B assay; assay type: functional; settings: MCF7, 48 h; method in brief: as §1
A549 = assay: Inhibition of insulin-stimulated PI3K in human A549 cells assessed as suppression of AKT phosphorylation at Ser473 after 30 mins by Western blot analysis; assay type: cell-based
Method in brief: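 A549 cells were insulin-stimulated for 2 h, then exposed to four compound concentrations for 30 min. Lysis was in ice-cold RIPA buffer, protein was quantified by BCA, and lysates were run on 10% SDS-PAGE and transferred to nitrocellulose. Detection was by infrared imaging, with β-actin as loading control.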

Mus musculus = assay: Toxicity in BALB/C nude mouse xenografted with human Bel7404 cells assessed as reduction in body weight at 30 mg/kg, po qd for 14 consecutive days; assay type: organism-based; settings: in vivo
Method in brief: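 Male BALB/C nude mice were implanted with BEL-7404 cells. When tumors reached 100–300 mm³ (after 12 days), mice were randomized to 6 per treatment group and 8 controls. The drug, suspended in 5% polysorbate 80 in water, was given orally once daily for 14 days from day 13. Body weight and mortality were tracked during dosing, and mice were sacrificed on day 29.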

[4] = molecular target: Phosphatidylinositol 4,5-bisphosphate 3-kinase catalytic subunit gamma isoform (Homo sapiens, UniProt P48736); assay: Inhibition of PI3K-gamma (unknown origin) after 40 mins by ADP-Glo luminescent kinase assay
Method in brief: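 Final enzyme was PI3Kβ 4.8 nM and PI3Kγ 7.6 nM. ADP-Glo reagent stopped the reaction (40 min), then detection reagent was added (60 min) and luminescence read. Percent inhibition was derived from RLU.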

[5] = molecular target: T1, Phosphatidylinositol 4,5-bisphosphate 3-kinase catalytic subunit delta isoform (Homo sapiens) (UniProt O00329); assay: Inhibition of PI3K-delta (unknown origin) using PIP2 as substrate at 10 nM incubated for 1 hr by Kinase-Glo luminescent kinase assay
T1 sequence (whole entry): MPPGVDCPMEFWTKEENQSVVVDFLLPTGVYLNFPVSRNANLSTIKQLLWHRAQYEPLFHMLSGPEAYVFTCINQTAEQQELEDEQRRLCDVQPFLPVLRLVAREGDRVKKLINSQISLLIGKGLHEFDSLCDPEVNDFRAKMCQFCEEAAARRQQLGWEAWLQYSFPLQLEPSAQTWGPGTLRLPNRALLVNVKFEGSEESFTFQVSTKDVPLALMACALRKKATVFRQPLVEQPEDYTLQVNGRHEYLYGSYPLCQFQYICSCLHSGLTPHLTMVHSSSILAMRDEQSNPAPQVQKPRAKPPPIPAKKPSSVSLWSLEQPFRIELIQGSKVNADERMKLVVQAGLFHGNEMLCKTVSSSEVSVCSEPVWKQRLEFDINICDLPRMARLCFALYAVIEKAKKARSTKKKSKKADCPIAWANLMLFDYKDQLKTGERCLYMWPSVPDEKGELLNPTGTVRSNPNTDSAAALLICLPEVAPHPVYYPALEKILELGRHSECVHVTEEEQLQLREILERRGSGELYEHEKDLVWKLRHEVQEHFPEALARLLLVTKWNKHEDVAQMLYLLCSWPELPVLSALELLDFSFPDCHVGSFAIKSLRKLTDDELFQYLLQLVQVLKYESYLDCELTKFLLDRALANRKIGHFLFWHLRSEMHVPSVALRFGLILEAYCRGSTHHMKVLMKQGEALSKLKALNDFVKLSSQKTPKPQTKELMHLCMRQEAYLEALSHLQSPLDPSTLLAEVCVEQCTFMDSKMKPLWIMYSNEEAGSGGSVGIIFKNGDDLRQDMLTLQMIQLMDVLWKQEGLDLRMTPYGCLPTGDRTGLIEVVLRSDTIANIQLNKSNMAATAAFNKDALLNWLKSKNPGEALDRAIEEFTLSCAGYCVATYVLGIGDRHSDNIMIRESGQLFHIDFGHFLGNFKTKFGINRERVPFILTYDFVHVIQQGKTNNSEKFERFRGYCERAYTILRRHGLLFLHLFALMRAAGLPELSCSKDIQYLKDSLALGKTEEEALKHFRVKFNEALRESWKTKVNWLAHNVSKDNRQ
Method in brief: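 Final PIP2 was 50 µM and ATP 25 µM; PI3Kδ was 1.65 nM. Reactions ran 1 h at room temperature, then Kinase-Glo was added for 15 min before reading luminescence. Percent inhibition was derived from RLU. Dose-response used ten 3-fold dilutions (top 100 or 500 nM) in duplicate.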

EKVX = assay: Antiproliferative activity against human EKVX cells incubated for 48 hrs by sulforhodamine B assay; assay type: functional
NCI-H23 = assay: Antiproliferative activity against human NCI-H23 cells incubated for 48 hrs by sulforhodamine B assay; assay type: functional; settings: NCI-H23, 48 h; method in brief: as §1
[6] = Antiproliferative activity against human HCT116 cells incubated for 48 hrs by sulforhodamine B assay; assay type: functional; settings: HCT-116, 48 h; method in brief: as §1
[7] = Antiproliferative activity against human SNB75 cells incubated for 48 hrs by sulforhodamine B assay; assay type: functional; settings: SNB-75, 48 h; method in brief: as §1
Malme-3M = assay: Antiproliferative activity against human MALME-3M cells incubated for 48 hrs by sulforhodamine B assay; assay type: functional; method in brief: as §1
SK-MEL-5 = assay: Antiproliferative activity against human SK-MEL-5 cells incubated for 48 hrs by sulforhodamine B assay; assay type: functional; settings: SK-MEL-5, 48 h; method in brief: as §1
[8] = Antiproliferative activity against human IGROV1 cells incubated for 48 hrs by sulforhodamine B assay; assay type: functional; settings: IGROV-1, 48 h
[9] = read-out: pLC50 (the source's name) (converted)

Chain of Phosphatidylinositol 4,5-bisphosphate 3-kinase catalytic subunit gamma isoform (P48736 whole entry, canonical isoform): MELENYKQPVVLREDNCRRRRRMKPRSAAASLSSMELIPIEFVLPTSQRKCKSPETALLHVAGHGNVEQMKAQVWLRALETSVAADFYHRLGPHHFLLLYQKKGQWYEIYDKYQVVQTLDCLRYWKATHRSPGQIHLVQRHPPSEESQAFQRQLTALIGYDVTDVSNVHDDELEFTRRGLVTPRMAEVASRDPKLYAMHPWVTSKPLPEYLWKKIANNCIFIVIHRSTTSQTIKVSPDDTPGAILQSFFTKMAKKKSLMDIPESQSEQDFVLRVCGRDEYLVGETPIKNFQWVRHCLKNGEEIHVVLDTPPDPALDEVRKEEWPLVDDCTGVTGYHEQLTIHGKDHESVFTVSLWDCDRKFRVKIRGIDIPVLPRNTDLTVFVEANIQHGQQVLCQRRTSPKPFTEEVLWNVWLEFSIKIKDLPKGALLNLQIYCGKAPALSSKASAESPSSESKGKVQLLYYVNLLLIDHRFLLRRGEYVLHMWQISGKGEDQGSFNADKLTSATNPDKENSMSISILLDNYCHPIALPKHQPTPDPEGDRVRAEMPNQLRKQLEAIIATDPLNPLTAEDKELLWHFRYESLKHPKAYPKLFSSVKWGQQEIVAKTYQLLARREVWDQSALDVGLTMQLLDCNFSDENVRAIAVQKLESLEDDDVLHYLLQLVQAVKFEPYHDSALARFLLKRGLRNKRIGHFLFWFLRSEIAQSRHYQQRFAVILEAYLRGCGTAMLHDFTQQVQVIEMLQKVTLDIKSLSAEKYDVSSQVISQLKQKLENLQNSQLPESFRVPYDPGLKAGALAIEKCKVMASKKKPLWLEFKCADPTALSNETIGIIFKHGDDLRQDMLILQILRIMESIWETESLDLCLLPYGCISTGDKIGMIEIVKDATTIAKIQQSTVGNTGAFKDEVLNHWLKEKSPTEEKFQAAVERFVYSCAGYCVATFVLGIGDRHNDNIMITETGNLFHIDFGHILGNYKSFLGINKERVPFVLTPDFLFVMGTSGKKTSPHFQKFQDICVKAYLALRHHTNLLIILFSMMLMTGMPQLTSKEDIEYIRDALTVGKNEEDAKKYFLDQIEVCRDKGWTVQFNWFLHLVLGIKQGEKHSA

`COc1ncc(-c2ccc3nccc(C#CCN4CCN(S(C)(=O)=O)CC4)c3c2)cc1NS(=O)(=O)c1ccc(F)cc1F` showed a GI50 [1] of 17.4 nM, a CC50 [1, 9] of 33.9 µM and a TGI ([1]; read-out: pTGI (converted)) of 229 nM. It also gave a GI50 [2] of 51.3 nM, a CC50 [2, 9] of 11.7 µM and a TGI ([2]; read-out: pTGI (converted)) of 427 nM. For the same compound, the GI50 (SN12C) was 102 nM, the CC50 (SN12C; [9]) was over 100 µM and the TGI (SN12C; read-out: pTGI (converted)) was 12.3 µM. For the same compound, the GI50 [3] was 31.6 nM, the CC50 [3, 9] was 39.8 µM and the TGI ([3]; read-out: pTGI (converted)) was 11.7 µM. For the same compound, the GI50 (MCF7) was under 10 nM, the CC50 (MCF7; [9]) was 49 µM and the TGI (MCF7; read-out: pTGI (converted)) was 1780 nM. The inhibition (A549) was “Dose-dependent effect”, the Activity (Mus musculus) was “Non-toxic” and the pIC50 [4] was 8.57. It also gave an inhibition [5] of 25.8%, a GI50 (EKVX) of 25.7 nM and a CC50 (EKVX; [9]) of 42.7 µM. For the same compound, the GI50 (NCI-H23) was 295 nM, the CC50 (NCI-H23; [9]) was 20 µM and the TGI (NCI-H23; read-out: pTGI (converted)) was 2690 nM. The GI50 [6] was 138 nM, the CC50 [6, 9] was 5.75 µM and the TGI ([6]; read-out: pTGI (converted)) was 1660 nM. It also gave a GI50 [7] of 10.7 nM, a CC50 [7, 9] of 28.8 µM and a TGI ([7]; read-out: pTGI (converted)) of 151 nM. The GI50 (Malme-3M) was 19.9 nM, the CC50 (Malme-3M; [9]) was 33.9 µM and the TGI (Malme-3M; read-out: pTGI (converted)) was 324 nM. The GI50 (SK-MEL-5) was 195 nM, the CC50 (SK-MEL-5; [9]) was 2950 nM and the TGI (SK-MEL-5; read-out: pTGI (converted)) was 550 nM. It also gave a GI50 [8] of under 10 nM and a CC50 [8, 9] of over 100 µM.
